Assay results as given in ChEMBL document CHEMBL1123290, “Synthesis, antimalarial activity, and quantitative structure-activity relationships of tebuquine and a series of related 5-[(7-chloro-4-quinolinyl)amino]-3-[(alkylamino)methyl] [1,1'-biphenyl]-2-ols and N omega-oxides” (1986).

Columns and labels:
Type in all cases: functional
Plasmodium berghei [1] = assay: Change in mean survival time of Plasmodium berghei infected mice (Mus musculus) on 1.25 mg/kg subcutaneous dose
Mus musculus [2] = assay: Antimalarial activity, administered as a single subcutaneous dose of 80 mg/kg, 72 hrs post infection measured as number of mice (Mus musculus) surviving at 60 days post infection
Summary of the method: (§1)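 Mice were infected with a normal drug-sensitive Plasmodium berghei strain. At 72 h postinfection each received one subcutaneous dose of compound dissolved or suspended in peanut oil, in five-mouse groups per dose. The read-out was the number of mice alive at 60 days postinfection, which were scored as cured.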

Plasmodium berghei [3] = assay: Change in mean survival time in control (average 6.2 days) versus treated mice (Mus musculus) after 80 mg/kg subcutaneous dose
Plasmodium berghei [4] = assay: Antimalarial activity as 60-day survivors in infected mice (Mus musculus) after single 320mg/kg subcutaneous dose 72 hr post infection; summary of the method: as §1
Plasmodium berghei [5] = assay: (§2) Change in mean survival time for control (average 6.2 days) versus treated mice (Mus musculus) 72 hrs after […] subcutaneous dose
Mus musculus [6] = assay: Antimalarial activity, administered as a single subcutaneous dose of 640 mg/kg, 72 hrs post infection measured as number of mice (Mus musculus) surviving at 60 days post infection; summary of the method: as §1
Plasmodium berghei [7] = assay: Change in mean survival time of Plasmodium berghei infected mice (Mus musculus) after 5 mg/kg subcutaneous dose
Plasmodium berghei [8] = assay: Antimalarial activity as 60-day survivors in infected mice (Mus musculus) after single 20 mg/kg subcutaneous dose 72hr post infection; summary of the method: as §1
Plasmodium berghei [9] = assay: as §2; remark: listed apart in the source
Mus musculus [10] = assay: Antimalarial activity of compound administered as a single subcutaneous dose of 10mg/kg, 72 hrs post infection measured as number of mice (Mus musculus) surviving at 60 days post infection; summary of the method: as §1
Plasmodium berghei [11] = assay: Change in mean survival time for control (average 6.2 days) versus treated mice (Mus musculus) after 20 mg/kg subcutaneous dose
Plasmodium berghei [12] = assay: Antimalarial activity as 60-day survivors in Plasmodium berghei infected mice (Mus musculus) after single 160mg/kg subcutaneous dose 72 hr post infection; summary of the method: as §1
Plasmodium berghei [13] = assay: Change in mean survival time for control (average 6.2 days) versus treated mice (Mus musculus) after 320 mg/kg subcutaneous dose
Mus musculus [14] = assay: Antimalarial activity, administered as a single subcutaneous dose of 40 mg/kg, 72 hrs post infection measured as number of mice (Mus musculus) surviving at 60 days post infection; summary of the method: as §1
Plasmodium berghei [15] = assay: Change in mean survival time for control (average 6.2 days) versus treated mice (Mus musculus) after 40 mg/kg subcutaneous dose
Plasmodium berghei [16] = assay: Change in mean survival time of Plasmodium berghei infected mice (Mus musculus) after […] subcutaneous dose
Plasmodium berghei [17] = assay: Difference in mean survival time of Plasmodium berghei infected mice (Mus musculus) after 10 mg/kg subcutaneous dose
Plasmodium berghei [18] = assay: Change in mean survival time for control (average 6.2 days) versus treated mice (Mus musculus) 72 hrs after 320 mg/kg subcutaneous dose
Plasmodium berghei [19] = assay: Change in mean survival time for control (average 6.2 days) versus treated mice (Mus musculus) 72 hrs after 160 mg/kg subcutaneous dose
Plasmodium berghei [20] = assay: Change in mean survival time for control (average 6.2 days) versus treated mice (Mus musculus) 72 hrs after 5 mg/kg subcutaneous dose
Plasmodium berghei [21] = assay: Change in mean survival time for control (average 6.2 days) versus treated mice (Mus musculus) 72 hrs after […] subcutaneous dose
Plasmodium berghei [22] = assay: Antimalarial activity in primary screen
Plasmodium berghei [23] = assay: Difference in mean survival time in mice (Mus musculus) (control = 6.2 days) after single 40mg/kg subcutaneous dose 72hr post infection
Plasmodium berghei [24] = assay: Change in mean survival time for control (average 6.2 days) versus treated mice (Mus musculus) 72 hrs after 10 mg/kg subcutaneous dose
Plasmodium berghei [25] = assay: Change in mean survival time for control (average 6.2 days) versus treated mice (Mus musculus) 72 hrs after 20 mg/kg subcutaneous dose
Plasmodium berghei [26] = assay: Change in mean survival time for control (average of 6.2 days) versus treated mice (Mus musculus) 72 hrs after 80 mg/kg subcutaneous dose
Plasmodium berghei [27] = assay: Change in mean survival time for control (average 6.2 days) versus treated mice (Mus musculus) 72 hrs after 640 mg/kg subcutaneous dose
Mus musculus [28] = assay: Antimalarial activity of compound administered as a single subcutaneous dose of 5mg/kg, 72-h postinfection measured as number of mice (Mus musculus) surviving at 60 days postinfection; summary of the method: as §1
Mus musculus [29] = assay: Antimalarial activity of compound administered as a single subcutaneous dose of 40 mg/kg, 72-h postinfection measured as number of mice (Mus musculus) surviving at 60 days postinfection; summary of the method: as §1
Plasmodium berghei [30] = assay: Change in mean survival time for control (average 6.2 days) versus treated mice (Mus musculus) after 160 mg/kg subcutaneous dose

Structure (SMILES) | Delta MST (Plasmodium berghei [1]) | No. of mice cured (Mus musculus [2]) | No. of mice cured (Plasmodium berghei [4]) | Delta MST (Plasmodium berghei [5]) | No. of mice cured (Mus musculus [6]) | Delta MST (Plasmodium berghei [7]) | No. of mice cured (Plasmodium berghei [8]) | No. of mice cured (Mus musculus [10]) | No. of mice cured (Plasmodium berghei [12]) | No. of mice cured (Mus musculus [14]) | Delta MST (Plasmodium berghei [18]) | Delta MST (Plasmodium berghei [19]) | Delta MST (Plasmodium berghei [20]) | Delta MST (Plasmodium berghei [21]) | ED30 (Plasmodium berghei [22]) | Delta MST (Plasmodium berghei [23]) | Delta MST (Plasmodium berghei [24]) | Delta MST (Plasmodium berghei [25]) | Delta MST (Plasmodium berghei [26]) | Delta MST (Plasmodium berghei [27]) | further results
CN(C)Cc1cc(Nc2cc[n+]([O-])c3cc(Cl)ccc23)cc(-c2ccc(Cl)cc2)c1O | 0 days | 3 | 3 | 0 days | 1 | 17.6 days | 3 | 1 | 5 | 3 |  |  |  |  |  |  |  |  |  |  | Delta MST (Plasmodium berghei [3]): 21.9 days; Delta MST (Plasmodium berghei [9]): 20.7 days; Delta MST (Plasmodium berghei [11]): 27.8 days; Delta MST (Plasmodium berghei [13]): 17.9 days; Delta MST (Plasmodium berghei [15]): 26.3 days; Delta MST (Plasmodium berghei [16]): 5 days; Delta MST (Plasmodium berghei [17]): 17.8 days
CCN(CC)Cc1cc(Nc2ccnc3cc(Cl)ccc23)cc(-c2cccc(F)c2F)c1O |  | 3 | 4 | 0.7 days | 4 |  | 2 | 1 | 2 | 3 | 19.8 days | 35.1 days | 13.7 days | 6.7 days | 8.7 mg/kg | 39.4 days | 16.7 days | 22.2 days | 33.3 days | 19.8 days | 
CCN(CC)Cc1cc(Nc2ccnc3cc(Cl)ccc23)cc(-c2cccnc2)c1O |  | 1 | 4 | 1.8 days | 3 |  | 1 | 1 | 4 | 1 | 37.8 days | 18.8 days | 10.6 days | 5.4 days | 31 mg/kg | 20.3 days | 8.6 days | 13.6 days | 19.6 days | 34.8 days | No. of mice cured (Mus musculus [28]): 1
CCN(CC)Cc1cc(Nc2cc[n+]([O-])c3cc(Cl)ccc23)cc(-c2ccc(Cl)cc2)c1O | 0.7 days | 5 | 5 |  | 5 | 5.7 days | 3 | 2 | 5 | 4 |  |  |  |  | 9.2 mg/kg |  |  |  |  |  | Delta MST (Plasmodium berghei [11]): 20.9 days; Delta MST (Plasmodium berghei [15]): 36.9 days; Delta MST (Plasmodium berghei [16]): 1.3 days; Delta MST (Plasmodium berghei [17]): 14.2 days
CCC(C)NCc1cc(Nc2ccnc3cc(Cl)ccc23)cc(-c2ccc(Cl)cc2)c1O (stereo not drawn) |  | 3 | 1 | 0.2 days |  |  | 3 |  |  |  | 12.5 days | 14.2 days | 11 days | 2 days |  | 15 days | 23.6 days | 21 days | 14 days |  | No. of mice cured (Mus musculus [29]): 4
CCN(CC)Cc1cc(Nc2ccnc3cc(Cl)ccc23)cc(-c2cccc(F)c2)c1O |  | 2 | 1 | 0.4 days | 3 |  | 2 |  | 3 | 3 | 13.8 days | 14.8 days | 5.6 days | 1.8 days | 12.4 mg/kg | 25.1 days | 23.2 days | 23.6 days | 12.8 days | 15.8 days | No. of mice cured (Mus musculus [28]): 1
CCN(CC)Cc1cc(Nc2cc[n+]([O-])c3cc(Cl)ccc23)cc(-c2ccc(C(F)(F)F)cc2)c1O | 0.2 days | 3 | 2 |  | 1 | 13.6 days | 2 | 1 | 3 | 2 |  |  |  |  | 7.4 mg/kg |  |  |  |  |  | Delta MST (Plasmodium berghei [3]): 19.7 days; Delta MST (Plasmodium berghei [9]): 16.5 days; Delta MST (Plasmodium berghei [30]): 13.2 days; Delta MST (Plasmodium berghei [11]): 33.6 days; Delta MST (Plasmodium berghei [13]): 12.7 days; Delta MST (Plasmodium berghei [15]): 28.6 days; Delta MST (Plasmodium berghei [16]): 2.6 days; Delta MST (Plasmodium berghei [17]): 27.9 days
CCN(CC)Cc1cc(Nc2ccnc3cc(Cl)ccc23)cc(-c2ccc(C(F)(F)F)cc2)c1O |  | 2 |  | 0 days | 1 |  | 2 | 1 |  | 2 | 10.1 days | 11.9 days | 11 days | 2 days | 9.8 mg/kg | 13 days | 18.9 days | 19.4 days | 12 days | 17 days | 
CC(C)(C)NCc1cc(Nc2ccnc3cc(Cl)ccc23)cc(-c2ccc(Cl)cc2)c1O [TEBUQUINE] |  | 3 | 1 | 0.3 days |  |  | 3 | 2 | 2 | 4 | 16.4 days | 14.9 days | 11.4 days | 2.3 days |  | 19.9 days |  | 14.9 days |  | 17.1 days | No. of mice cured (Mus musculus [28]): 1
